Data: ChEMBL document CHEMBL1687897, “Design, synthesis and biological activity of pyrazolo[1,5-a]pyrimidin-7(4H)-ones as novel Kv7/KCNQ potassium channel activators” (Eur J Med Chem, 2011)
pEC50: −log10 of the molar value. The source made the active and inactive calls. The rule behind the calls is not given here.

Experiments:
[1] = target: T1, Voltage-gated potassium channel, KQT; KCNQ2(Kv7.2)/KCNQ3(Kv7.3) (Homo sapiens) (UniProt O43526+O43525); test: Activation of KCNQ2/Q3 expressed in CHO cells at 100 uM by atomic absorption Rb'+ efflux assay; format: cell-based
Summary of the method: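 Stable KCNQ2/KCNQ3 CHO cells were Rb+-loaded 3 h at 37 °C and washed. Compound was given once at a single screening concentration in 20 mM K+ depolarization buffer for 10 min. Supernatant Rb+ was measured by flame atomic absorption at 780 nm. A rubidium response under 15% of control was scored as no activity.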

[2] = target: Voltage-gated potassium channel, KQT; KCNQ2(Kv7.2)/KCNQ3(Kv7.3) (Homo sapiens, UniProt O43525+O43526); test: Activation of KCNQ2/Q3 expressed in CHO cells by atomic absorption Rb'+ efflux assay; format: cell-based
Summary of the method: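 CHO cells stably expressing KCNQ2/KCNQ3 were plated at 20,000 cells/well overnight at 37 °C. They were loaded 3 h in buffer containing 5.4 mM RbCl (pH 7.4), then washed three times with 5.4 mM KCl buffer. Compound was applied in 20 mM K+ depolarization buffer for 10 min. Supernatant Rb+ was read by flame atomic absorption at 780 nm against a 0–5 mg/l calibration. EC50 from n = 3.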

[3] = target: T1, Voltage-gated potassium channel, KQT; KCNQ2(Kv7.2)/KCNQ3(Kv7.3) (Homo sapiens); test: Activation of human KCNQ2/Q3 expressed in CHO cells held at -80 mV for 500 ms followed by depolarized to -40 mV for 800 ms followed by 800 ms pulse-back to -80 mV assessed as increase in both activation and deactivation tail current at 100 uM by whole cell patch-clamp assay
[4] = target: T1, Voltage-gated potassium channel, KQT; KCNQ2(Kv7.2)/KCNQ3(Kv7.3) (Homo sapiens); test: Activation of human KCNQ2/Q3 expressed in CHO cells assessed as increase in channel current at -40 mV holding potential at 100 uM by whole cell patch-clamp assay; format: cell-based
Summary of the method: (§1)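 Perforated whole-cell patch clamp was run on CHO cells stably expressing KCNQ2/KCNQ3. Cells were held at −80 mV for 500 ms, stepped to −40 mV for 800 ms, then returned to −80 mV for 800 ms. The activation current and the deactivation tail current were measured, with a time course of current recorded at −40 mV.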

[5] = target: T2, Potassium voltage-gated channel subfamily KQT member 1 (Homo sapiens, UniProt P51787); test: Activation of KCNQ1 expressed in HEK293 cells by atomic absorption Rb'+ efflux assay; format: cell-based
T2 sequence (P51787 whole entry): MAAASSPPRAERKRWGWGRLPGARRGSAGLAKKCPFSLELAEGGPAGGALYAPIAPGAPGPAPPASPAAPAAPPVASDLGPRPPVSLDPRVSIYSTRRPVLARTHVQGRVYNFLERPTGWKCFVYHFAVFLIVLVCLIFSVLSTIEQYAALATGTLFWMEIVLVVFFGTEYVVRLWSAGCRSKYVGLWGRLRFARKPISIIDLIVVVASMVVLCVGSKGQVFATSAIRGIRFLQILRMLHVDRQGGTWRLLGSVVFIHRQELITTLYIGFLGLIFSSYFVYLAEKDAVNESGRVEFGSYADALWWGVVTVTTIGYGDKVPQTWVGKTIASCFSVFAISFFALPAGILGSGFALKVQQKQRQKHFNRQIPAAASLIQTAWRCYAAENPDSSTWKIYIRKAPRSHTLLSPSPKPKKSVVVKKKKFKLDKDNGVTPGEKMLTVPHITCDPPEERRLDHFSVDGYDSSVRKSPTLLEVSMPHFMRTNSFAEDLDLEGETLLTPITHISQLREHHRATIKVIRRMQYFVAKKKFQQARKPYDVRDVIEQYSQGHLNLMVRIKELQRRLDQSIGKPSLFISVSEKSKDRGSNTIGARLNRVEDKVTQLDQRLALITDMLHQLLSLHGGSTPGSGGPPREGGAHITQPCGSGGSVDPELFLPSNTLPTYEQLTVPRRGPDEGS
Summary of the method: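 HEK293 cells stably expressing KCNQ1 (G418 selection) were plated at 20,000 cells/well overnight. They were loaded 3 h with 5.4 mM RbCl buffer at 37 °C and washed. Compound was applied in 20 mM K+ depolarization buffer for 10 min. Supernatant Rb+ was measured by flame atomic absorption at 780 nm. EC50 from n = 3.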

[6] = Selectivity ratio of EC50 for KCNQ1 to KCNQ2/Q3 by atomic absorption Rb'+ efflux assay
[7] = target: T1, Voltage-gated potassium channel, KQT; KCNQ2(Kv7.2)/KCNQ3(Kv7.3) (Homo sapiens); test: Activation of human KCNQ2/Q3 expressed in CHO cells held at -80 mV for 500 ms followed by depolarized to -40 mV for 800 ms followed by 800 ms pulse-back to -80 mV assessed as increase in both activation and deactivation tail current at 10 uM by whole cell patch-clamp assay
[8] = target: T1, Voltage-gated potassium channel, KQT; KCNQ2(Kv7.2)/KCNQ3(Kv7.3) (Homo sapiens); test: Activation of human KCNQ2/Q3 expressed in CHO cells assessed as increase in channel current at -40 mV holding potential at 10 uM by whole cell patch-clamp assay; format: cell-based; summary of the method: as §1

Chain of Voltage-gated potassium channel, KQT; KCNQ2(Kv7.2)/KCNQ3(Kv7.3) (O43526 whole entry): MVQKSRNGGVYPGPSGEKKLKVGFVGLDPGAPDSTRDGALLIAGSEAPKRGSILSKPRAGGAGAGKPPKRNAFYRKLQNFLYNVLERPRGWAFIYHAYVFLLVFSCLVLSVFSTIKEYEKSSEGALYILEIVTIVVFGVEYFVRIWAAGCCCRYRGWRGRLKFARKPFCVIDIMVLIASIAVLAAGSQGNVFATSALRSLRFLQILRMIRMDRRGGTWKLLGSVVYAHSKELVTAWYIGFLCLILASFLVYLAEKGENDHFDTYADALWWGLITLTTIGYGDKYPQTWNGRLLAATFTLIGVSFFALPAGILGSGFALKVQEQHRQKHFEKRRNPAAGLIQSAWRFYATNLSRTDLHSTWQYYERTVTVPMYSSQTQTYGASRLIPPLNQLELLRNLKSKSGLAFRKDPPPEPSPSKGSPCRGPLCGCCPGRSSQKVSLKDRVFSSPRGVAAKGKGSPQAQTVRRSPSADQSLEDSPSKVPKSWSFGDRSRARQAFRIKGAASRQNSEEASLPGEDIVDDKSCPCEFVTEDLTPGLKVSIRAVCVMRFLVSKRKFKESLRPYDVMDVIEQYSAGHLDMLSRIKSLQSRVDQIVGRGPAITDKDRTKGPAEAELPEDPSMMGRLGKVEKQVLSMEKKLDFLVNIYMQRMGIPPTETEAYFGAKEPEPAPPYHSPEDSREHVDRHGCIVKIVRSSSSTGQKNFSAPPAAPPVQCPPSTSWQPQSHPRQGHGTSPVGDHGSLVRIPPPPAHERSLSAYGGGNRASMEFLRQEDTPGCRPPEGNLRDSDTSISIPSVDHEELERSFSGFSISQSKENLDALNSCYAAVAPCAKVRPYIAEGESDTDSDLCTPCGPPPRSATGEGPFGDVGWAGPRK
Chain of Voltage-gated potassium channel, KQT; KCNQ2(Kv7.2)/KCNQ3(Kv7.3) (O43525 whole entry): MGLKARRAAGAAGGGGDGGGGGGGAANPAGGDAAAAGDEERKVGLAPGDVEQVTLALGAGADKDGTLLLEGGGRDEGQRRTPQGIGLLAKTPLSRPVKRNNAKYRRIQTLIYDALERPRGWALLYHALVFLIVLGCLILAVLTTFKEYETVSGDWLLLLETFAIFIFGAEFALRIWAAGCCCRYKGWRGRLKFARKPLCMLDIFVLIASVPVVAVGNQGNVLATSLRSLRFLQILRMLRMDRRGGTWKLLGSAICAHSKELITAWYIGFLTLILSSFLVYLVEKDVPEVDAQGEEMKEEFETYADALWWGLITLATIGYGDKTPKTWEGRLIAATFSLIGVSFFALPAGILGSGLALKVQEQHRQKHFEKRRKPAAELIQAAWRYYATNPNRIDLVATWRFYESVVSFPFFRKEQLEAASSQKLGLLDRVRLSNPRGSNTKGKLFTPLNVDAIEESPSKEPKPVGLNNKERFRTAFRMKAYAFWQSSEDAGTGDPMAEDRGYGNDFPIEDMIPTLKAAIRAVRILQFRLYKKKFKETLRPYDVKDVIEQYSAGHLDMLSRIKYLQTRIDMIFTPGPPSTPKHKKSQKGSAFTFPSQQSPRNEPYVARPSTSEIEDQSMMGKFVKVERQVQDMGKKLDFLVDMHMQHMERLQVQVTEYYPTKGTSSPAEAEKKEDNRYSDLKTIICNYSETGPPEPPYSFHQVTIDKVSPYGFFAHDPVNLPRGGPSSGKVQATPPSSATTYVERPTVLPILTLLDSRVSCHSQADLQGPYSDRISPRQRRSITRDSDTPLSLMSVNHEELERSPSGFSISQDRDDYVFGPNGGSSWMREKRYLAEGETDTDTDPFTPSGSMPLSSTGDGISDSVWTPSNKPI

Row | SMILES | pEC50 [2] | further results
1 | CCOC(=O)c1c(C(F)(F)F)nn2c(=O)cc(CCl)[nH]c12 |  | Activity [1]: inactive
2 | COc1ccc(-c2cc(=O)n3nc(C(F)(F)F)c(-c4ccccc4)c3[nH]2)cc1 | 5.71 | 
3 | CC(C)(C)c1cc(=O)n2nc(C(F)(F)F)c(-c3cccc4ccccc34)c2[nH]1 | 4.71 | 
4 | O=c1cc(C(F)(F)F)[nH]c2c(-c3ccc(Cl)cc3)c(C(F)(F)F)nn12 | 5.69 | 
5 | O=c1cc(CCl)[nH]c2c(-c3ccccc3)c(C(F)(F)F)nn12 | 5.64 | Activity [3]: Active; Activity [4]: Active
6 | O=c1cc(-c2cc(F)c(Cl)nc2Cl)[nH]c2c(-c3ccccc3)c(C(F)(F)F)nn12 | 7.22 | pEC50 [5]: 4.31; Ratio EC50 [6]: 800; Activity [7]: Active; Activity [8]: Active
7 | O=c1cc(-c2cc(F)c(F)cc2F)[nH]c2c(-c3ccc(Cl)cc3)c(C(F)(F)F)nn12 | 6.68 | 
8 | O=c1cc(-c2cccc([N+](=O)[O-])c2)[nH]c2c(-c3ccccc3)c(C(F)(F)F)nn12 | 6.24 | 
9 | O=c1cc(-c2cccc([N+](=O)[O-])c2)[nH]c2c(-c3cccs3)c(C(F)(F)F)nn12 | 6.24 | 
10 | O=c1cc(C(F)(F)F)[nH]c2c(-c3cccc4ccccc34)c(C(F)(F)F)nn12 | 5.30 | 
11 | O=c1cc(C(F)F)[nH]c2c(-c3ccccc3)c(C(F)(F)F)nn12 | 5.37 | 
12 | O=c1cc(C(F)(F)F)[nH]c2c(-c3ccccc3)c(C(F)(F)F)nn12 | 5.84 | Activity [3]: Active; Activity [4]: Active
13 | CC(C)(C)c1cc(=O)n2nc(C(F)(F)F)c(-c3ccccc3)c2[nH]1 | 5.21 | 
14 | O=c1cc(CCl)[nH]c2c(-c3cccc4ccccc34)c(C(F)(F)F)nn12 | 5.90 | 
15 | O=c1cc(CN2CCCCC2)[nH]c2c(-c3ccccc3)c(C(F)(F)F)nn12 |  | Activity [1]: inactive
16 | Cc1cc(O)n2nc(C(F)(F)F)c(-c3ccccc3)c2n1 |  | Activity [1]: inactive
17 | O=c1cc(C(F)(F)F)[nH]c2c(-c3c[nH]c4ccccc34)c(C(F)(F)F)nn12 |  | Activity [1]: inactive
18 | O=c1cc(-c2cc(F)c(F)c(F)c2F)[nH]c2c(-c3ccccc3)c(C(F)(F)F)nn12 | 6.22 | 
19 | O=c1cc(-c2cc(F)c(F)c(F)c2F)[nH]c2c(-c3cccs3)c(C(F)(F)F)nn12 | 6.80 | 
20 | COc1ccc(-c2c(C(F)(F)F)nn3c(=O)cc(-c4cc(F)c(Cl)nc4Cl)[nH]c23)cc1OC | 6.64 | 
21 | O=c1cc(C(F)(F)F)[nH]c2c(-c3ccccc3)cnn12 |  | Activity [1]: inactive
22 | Cc1nn2c(=O)cc(CCl)[nH]c2c1-c1ccccc1 |  | Activity [1]: inactive
23 | Oc1cc(-c2ccccc2)nc2c(-c3ccccc3)c(C(F)(F)F)nn12 |  | Activity [1]: inactive
24 | O=c1cc(CCl)[nH]c2c(-c3ccc(Cl)cc3)c(C(F)(F)F)nn12 | 5.63 | 
25 | CCOC(=O)Nc1ccc(NCc2ccc(F)cc2)cc1N [EZOGABINE] | 6.37 | Activity [8]: Active
26 | O=c1cc(-c2cc(F)c(Cl)nc2Cl)[nH]c2c(-c3cccc4ccccc34)c(C(F)(F)F)nn12 | 6.82 | Activity [7]: Active; Activity [8]: Active
